Assay results reported in ChEMBL document CHEMBL1137710, “Synthesis and in vitro antitumor activity of new quinoxaline derivatives” (2009).

What was measured:
Format in all cases: functional
SR = assay: Growth inhibition of human SR cells after 48 hrs by sulforhodamine B assay
Outline: (§1)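 Run in the NCI 60-human-tumour-cell-line panel, tested over a 5-log dose range. Dose–response curves gave three values per cell line, each as a log10 molar concentration: GI50 (50% inhibition of net cell growth), TGI (total inhibition of net growth) and LC50 (50% net cell death). The mean graph midpoint is the arithmetic mean over all lines, with insensitive lines entered at the highest concentration tested.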

NCI-H23 = assay: Growth inhibition of human NCI-H23 cells after 48 hrs by sulforhodamine B assay; conditions: NCI-H23, 48 h
Outline: (§2)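 NCI 60-human-tumor-cell-line panel, with compounds tested over a 5-log dose range. Values are taken from dose-response curves as log10 molar concentrations: GI50 is 50% net growth inhibition, TGI is total growth inhibition, and LC50 is 50% net cell death.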

OVCAR-8 = assay: Growth inhibition of human OVCAR8 cells after 48 hrs by sulforhodamine B assay; conditions: OVCAR-8, 48 h; outline: as §2
SK-MEL-28 = assay: Growth inhibition of human SK-MEL-28 cells after 48 hrs by sulforhodamine B assay; conditions: SK-MEL-28, 48 h; outline: as §2
COLO 205 = assay: Growth inhibition of human COLO205 cells after 48 hrs by sulforhodamine B assay; conditions: COLO 205, 48 h; outline: as §2
MCF7 [1] = assay: Growth inhibition of human MCF7 cells after 48 hrs by sulforhodamine B assay; conditions: MCF7, 48 h; outline: as §2
PC-3 = assay: Growth inhibition of human PC3 cells after 48 hrs by sulforhodamine B assay; conditions: PC-3, 48 h; outline: as §2
SF-295 = assay: Growth inhibition of human SF295 cells after 48 hrs by sulforhodamine B assay; conditions: SF-295, 48 h; outline: as §2
[2] = Growth inhibition of human Hs 578T cells after 48 hrs by sulforhodamine B assay; outline: as §2
UACC-257 = assay: Growth inhibition of human UACC257 cells after 48 hrs by sulforhodamine B assay; conditions: UACC-257, 48 h; outline: as §1
SK-MEL-5 = assay: Growth inhibition of human SK-MEL-5 cells after 48 hrs by sulforhodamine B assay; conditions: SK-MEL-5, 48 h; outline: as §2
A549 = assay: Growth inhibition of human A549 cells after 48 hrs by sulforhodamine B assay; conditions: A549, 48 h; outline: as §2
MDA-MB-435 = assay: Growth inhibition of human MDA-MB-435 cells after 48 hrs by sulforhodamine B assay; conditions: MDA-MB-435, 48 h; outline: as §2
OVCAR-5 = assay: Growth inhibition of human OVCAR5 cells after 48 hrs by sulforhodamine B assay; conditions: OVCAR-5, 48 h; outline: as §2
MCF7 [3] = assay: Anticancer activity against human MCF7 cells assessed as cell growth at 100 uM after 48 hrs by sulforhodamine B assay; conditions: MCF7, 48 h, read-out: Activity
SK-MEL-2 = assay: Growth inhibition of human SK-MEL-2 cells after 48 hrs by sulforhodamine B assay; conditions: SK-MEL-2, 48 h; outline: as §2
SNB-19 = assay: Growth inhibition of human SNB19 cells after 48 hrs by sulforhodamine B assay; conditions: SNB-19, 48 h; outline: as §1
RXF 393 = assay: Growth inhibition of human RXF393 cells after 48 hrs by sulforhodamine B assay; conditions: RXF 393, 48 h; outline: as §2
HCT-116 = assay: Growth inhibition of human HCT116 cells after 48 hrs by sulforhodamine B assay; conditions: HCT-116, 48 h; outline: as §2
DU-145 = assay: Growth inhibition of human DU145 cells after 48 hrs by sulforhodamine B assay; conditions: DU-145, 48 h; outline: as §2
SF-268 [4] = assay: Anticancer activity against human SF268 cells assessed as cell growth at 100 uM after 48 hrs by sulforhodamine B assay; conditions: SF-268, 48 h, read-out: Activity
[5] = Growth inhibition of human […] cells after 48 hrs by sulforhodamine B assay; outline: as §2
NCI-H322M = assay: Growth inhibition of human NCI-H322M cells after 48 hrs by sulforhodamine B assay; outline: as §2
SF-268 [6] = assay: Growth inhibition of human SF268 cells after 48 hrs by sulforhodamine B assay; conditions: SF-268, 48 h; outline: as §2
NCI-H460 = assay: Anticancer activity against human NCI-H460 cells assessed as cell growth at 100 uM after 48 hrs by sulforhodamine B assay; conditions: NCI-H460, 48 h, read-out: Activity
U-251 = assay: Growth inhibition of human U251 cells after 48 hrs by sulforhodamine B assay; conditions: U-251, 48 h; outline: as §1
IGROV-1 = assay: Growth inhibition of human IGROV1 cells after 48 hrs by sulforhodamine B assay; conditions: IGROV-1, 48 h; outline: as §2
LOX IMVI = assay: Growth inhibition of human LOXIMVI cells after 48 hrs by sulforhodamine B assay; outline: as §2
SW-620 = assay: Growth inhibition of human SW620 cells after 48 hrs by sulforhodamine B assay; conditions: SW-620, 48 h; outline: as §1
[7] = read-out: pLC50 (the source's name) (converted)

Nc1cc(N)c2nc(-c3ccccc3)c(NCc3ccc(F)cc3)nc2c1
GI50 (SR): 4.07 µM
LC50 (concentration giving 50% net cell death) (SR): > 100 µM
TGI (SR; read-out: pTGI (converted)): > 100 µM
GI50 (NCI-H23): 2.4 µM
LC50 (50% net cell kill concentration) (NCI-H23): 8.91 µM
TGI (NCI-H23; read-out: pTGI (converted)): 4.57 µM
GI50 (OVCAR-8): 2.63 µM
CC50 (OVCAR-8; [7]): 21.9 µM
TGI (OVCAR-8; read-out: pTGI (converted)): 6.03 µM
GI50 (SK-MEL-28): 1.91 µM
CC50 (SK-MEL-28; [7]): 7.41 µM
TGI (SK-MEL-28; read-out: pTGI (converted)): 3.8 µM
GI50 (COLO 205): 2.51 µM
LC50 (50% net cell kill) (COLO 205): > 100 µM
TGI (COLO 205; read-out: pTGI (converted)): 6.17 µM
GI50 (MCF7 [1]): 3.02 µM
CC50 (MCF7 [1]; [7]): > 100 µM
TGI (MCF7 [1]; read-out: pTGI (converted)): > 100 µM
GI50 (PC-3): 3.47 µM
CC50 (PC-3; [7]): > 100 µM
TGI (PC-3; read-out: pTGI (converted)): 15.5 µM
GI50 (SF-295): 3.47 µM
LC50 (50% net cell kill) (SF-295): 64.6 µM
TGI (SF-295; read-out: pTGI (converted)): 13.5 µM
GI50 [2]: 4.9 µM
CC50 [2, 7]: > 100 µM
TGI ([2]; read-out: pTGI (converted)): > 100 µM
GI50 (UACC-257): 2.04 µM
CC50 (UACC-257; [7]): 8.91 µM
TGI (UACC-257; read-out: pTGI (converted)): 4.27 µM
GI50 (SK-MEL-5): 1.86 µM
CC50 (SK-MEL-5; [7]): 6.92 µM
TGI (SK-MEL-5; read-out: pTGI (converted)): 3.63 µM
GI50 (A549): 17.8 µM
LC50 (A549): 69.2 µM
TGI (A549; read-out: pTGI (converted)): 34.7 µM
GI50 (MDA-MB-435): 2 µM
CC50 (MDA-MB-435; [7]): 6.92 µM
TGI (MDA-MB-435; read-out: pTGI (converted)): 3.72 µM
GI50 (OVCAR-5): 2.63 µM
CC50 (OVCAR-5; [7]): > 100 µM
TGI (OVCAR-5; read-out: pTGI (converted)): 7.59 µM
growth at 100 µM (MCF7 [3]): 1%
GI50 (SK-MEL-2): 5.25 µM
CC50 (SK-MEL-2; [7]): > 100 µM
TGI (SK-MEL-2; read-out: pTGI (converted)): > 100 µM
GI50 (SNB-19): 6.61 µM
LC50 (SNB-19): 52.5 µM
TGI (SNB-19; read-out: pTGI (converted)): 20 µM
GI50 (RXF 393): 12.3 µM
CC50 (RXF 393; [7]): 60.3 µM
TGI (RXF 393; read-out: pTGI (converted)): 26.9 µM
GI50 (HCT-116): 12.9 µM
LC50 (concentration causing 50% net cell death) (HCT-116): > 100 µM
TGI (HCT-116; read-out: pTGI (converted)): > 100 µM
GI50 (DU-145): 1.51 µM
CC50 (DU-145; [7]): 9.77 µM
TGI (DU-145; read-out: pTGI (converted)): 3.8 µM
growth at 100 µM (SF-268 [4]): 1%
GI50 [5]: 2.51 µM
LC50 [5]: > 100 µM
TGI ([5]; read-out: pTGI (converted)): 6.31 µM
GI50 (NCI-H322M): 3.47 µM
LC50 (NCI-H322M): 40.7 µM
TGI (NCI-H322M; read-out: pTGI (converted)): 11.5 µM
GI50 (SF-268 [6]): 2.82 µM
LC50 (SF-268 [6]): 40.7 µM
TGI (SF-268 [6]; read-out: pTGI (converted)): 7.59 µM
growth at 100 µM (NCI-H460): 1%
GI50 (U-251): 1.58 µM
LC50 (50% net cell kill) (U-251): 6.31 µM
TGI (U-251; read-out: pTGI (converted)): 3.16 µM
GI50 (IGROV-1): 3.09 µM
CC50 (IGROV-1; [7]): > 100 µM
TGI (IGROV-1; read-out: pTGI (converted)): > 100 µM
GI50 (LOX IMVI): 1.51 µM
LC50 (LOX IMVI): 6.61 µM
TGI (LOX IMVI; read-out: pTGI (converted)): 3.16 µM
GI50 (SW-620): 2.19 µM
CC50 (SW-620; [7]): > 100 µM
TGI (SW-620; read-out: pTGI (converted)): 9.55 µM
